Experiment [1] concerns P. falciparum strain 3D7. Description: P. falciparum growth inhibition assay. The class given is cell-based, Plasmodium falciparum. Summed up: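 3D7 parasites kept in human erythrocytes (4% hematocrit) in RPMI with 0.5% albumax and synchronized by repeated sorbitol treatment. Assay wells used complete medium, 2% hematocrit and parasitemia ≤1%. Test compound (0–100 μM final) was added to 8–10 h rings, with a DMSO solvent control. Growth ran 52 h, then SYBR green DNA fluorescence was read. Triplicate wells; experiment repeated twice.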

Experiment [2] relates to 3D7 Plasmodium parasites. The experiment in a line: Effect on parasite morphology and development. It is filed as cell-based, Plasmodium falciparum. To be noted: at their IC50 value concentration, ring stage (8–10 h) 3D7 parasites treated. An outline of the steps: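 Sorbitol-synchronised P. falciparum 3D7 cultured in human erythrocytes (4% hematocrit) in RPMI with 0.5% albumax. Ring-stage (8–10 h) parasites treated with test compound, E-64 or solvent alone as control. Light microscopy of parasitized RBCs at several time points after treatment, following progression from ring to trophozoite to schizont to merozoites and reinvasion of fresh RBCs as new rings.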

[3] abbreviates: Plasmodium falciparum, 3D7, read-out: Inhibition of P. falciparum EC50, 3D7 culture, ring stage 8–10 h, 52 h growth, SYBR green.

Where two headings read alike, the source gives them in different places.

As to `FC(F)(F)c1cccc(-n2cc(COc3ccnc4cc(Cl)ccc34)nn2)c1` [Compound T1, 7-Chloro-4-({1-[3-(trifluoromethyl)phenyl]-1H-1,2,3-triazol-4yl}methoxy) quinoline], in experiment [1] (setting [3]), the EC50 – broadly, the concentration that produces a half-maximal response – is 49.5 µM.
As to `Fc1ccc(-n2cc(COc3ccnc4cc(Cl)ccc34)nn2)cc1F` [Compound T4, 7-Chloro-4-{[1-(3,4-difluorophenyl)-1H-1,2,3-triazol-4-yl]methoxy} quinoline], in experiment [1] (setting [3]), the EC50 amounted to 21.9 µM. The New ring formation entry in experiment [2] is reported as “few new rings”.
Take `Fc1ccccc1-n1cc(COc2ccnc3cc(Cl)ccc23)nn1` [Compound T5, 7-Chloro-4-{[1-(2-fluorophenyl)-1H-1,2,3-triazol-4-yl]methoxy} quinoline]: the EC50 in experiment [1] (setting [3]) came to 49.5 µM; in experiment [1] (read-out: Inhibition of P. falciparum EC50, 3D7 culture, ring stage 8–10 h, 52 h growth, SYBR green), 66.6 µM.
In the case of `Fc1ccc(-n2cc(COc3ccnc4cc(Cl)ccc34)nn2)cc1` [Compound T6, 7-Chloro-4-{[1-(4-fluorophenyl)-1H-1,2,3-triazol-4-yl]methoxy} quinoline], the half-maximal effective concentration (EC50) in experiment [1] (setting [3]) is approximately 57.9 µM.
Take `O=[N+]([O-])c1ccc(-n2cc(COc3ccnc4cc(Cl)ccc34)nn2)cc1` [Compound T7, 7-Chloro-4-{[1-(4-nitrophenyl)-1H-1,2,3-triazol-4-yl]methoxy} quinoline]: the EC50 in experiment [1] (setting [3]) came out at 49.9 µM. The New ring formation entry in experiment [2] is given as “few new rings”.
In the case of `COc1ccc(-n2cc(COc3ccnc4cc(Cl)ccc34)nn2)cc1` [Compound T8, 7-Chloro-4-{[1-(4-methoxyphenyl)-1H-1,2,3-triazol-4-yl]methoxy} quinoline], the concentration for a half-maximal effect (EC50) in experiment [1] (setting [3]) is 51.7 µM.
For `Cc1ccccc1-n1cc(COc2ccnc3cc(Cl)ccc23)nn1` [Compound T9, 7-Chloro-4-{[1-(2-methylphenyl)-1H-1,2,3-triazol-4-yl]methoxy} quinoline], the EC50 in experiment [1] (setting [3]) worked out at 147 µM.
`Clc1ccc2c(OCc3cn(-c4ccccc4)nn3)ccnc2c1` [Compound T10, 7-Chloro-4-[(1-phenyl-1H-1,2,3-triazol-4-yl)methoxy] quinoline]: the EC50 in experiment [1] (setting [3]) is approximately 57.6 µM.

For the origin of these results see paper PMC9076119 (RSC Advances, 2019).
